Experimental data published in publication PMC11977460 (European Heart Journal Open, 2025).

Experiments:
[1] = test system: cultured rat cardiac fibroblasts; test: Sircol collagen secretion assay on cell supernatants; assay type: cell-based; details: 100 pM, 24 h, n = 6 independent cultures
Outline: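 Rat ventricular fibroblasts, isolated by collagenase digestion, were adhesion-selected and cultured 5 days in DMEM with 10% FBS. They were then exposed to peptide at 100 pM for 24 h. Culture supernatants were used directly in the Sircol dye-binding assay, with pellets rinsed and dissolved in alkali reagent; collagen was read against standards. Six independent cultures were run.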

[2] = test system: mongrel dogs; details: mongrel dogs following peptide administration; cited from earlier work
[3] = test system: high-fat/streptozotocin-induced Type 2 diabetic (T2D) rats; test: Blood glucose and physiological parameters; assay type: in vivo, rat; details: for food intake / urine output / water intake / body weight: T2D animals, Supplementary Figures S1 and S2; for food intake / urine output / water intake: 24 h metabolic cages; for fasting plasma glucose at Week 6: first set, untreated T2D rose further to ≈500 mg·dL−1 at Week 6
Outline: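 Male Wistar rats, 12 months old, 450 ± 25 g. Type 2 diabetes induced by a 60% kcal lard diet for 4 weeks, then three i.p. STZ doses of 40 mg·kg−1 (citrate, pH 4.5) on consecutive days; shams received citrate. Tail glucose was read by glucometer in conscious restrained rats after a 12-h fast. Treatment ran 6 weeks; rats were held singly in metabolic cages for 24 h before the end.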

[4] = test system: ANP/cGMP concentrations in T2D rats; test: Cardiac and plasma ANP/cGMP measurement by ELISA; assay type: in vivo, rat; details: for increase in cardiac cGMP levels vs. T2D: acetylated samples, T2D tended to decrease ≈50%, n = 4-6; for increase in ANP plasma concentration: non-significant for MANP, P = 0.0967
[5] = test system: cultured rat cardiac fibroblasts; test: MTT proliferation assay; assay type: cell-based; details: 100 pM, 24 h, n = 6 independent cultures
Outline: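 Ventricular fibroblasts came from normal Wistar rats by collagenase type V digestion and differential centrifugation, then were selected by 2-h adhesion in DMEM with 10% heat-inactivated FBS. On day 5 of culture, cells were exposed to peptide at 100 pM for 24 h. MTT (0.5 mg·mL−1 in Tyrode) was added for 1 h at 37°C and formazan dissolved in DMSO for absorbance reading. Six independent cultures were run.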

[6] = test system: myocardial fibrosis in T2D rat hearts; test: Myocardial fibrosis histology and immunofluorescence; assay type: in vivo; details: first set, 2 pmol·kg−1·min−1 s.c., 6 weeks; for decrease in WGA staining (extracellular matrix): n = 5-6; for decrease in Masson's trichrome staining: n = 6
[7] = test system: cardiac collagen in T2D rat hearts; assay type: in vivo; details: first set; Sircol assay; 2 pmol·kg−1·min−1 s.c., 6 weeks; n = 5-6
Outline: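 Ventricular tissue came from diabetic rats after 6 weeks of pump-delivered peptide at 2 pmol·kg−1·min−1. Tissue was homogenized in acid-pepsin and reacted with Sircol dye. Collagen-dye pellets were spun down, rinsed with acetic acid and dissolved in alkali reagent. Soluble collagen was read as absorbance at 550 nm against standards.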

[8] = regulated by clearance receptor (NPR-C) and peptidases; cited from earlier work
[9] = test system: SMAD2/3, NFATc3, ERK1/2, JNK, PKG/VASP in T2D rat hearts; assay type: in vivo; details: for cardiac cGMP-dependent pathway PKG/VASP (VASP phosphorylation): western blot, T2D lowered VASP phosphorylation by ≈60%
Outline: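 Ventricles came from diabetic rats after 6 weeks of peptide infusion (2 pmol·kg−1·min−1) or sacubitril in drinking water (18 mg·kg−1·day−1). Tissue was lysed in RIPA with protease and phosphatase inhibitors and protein assayed by Bradford. Western blots: 12% SDS-PAGE, PVDF, 5% BSA block, primaries overnight at 4°C, GAPDH reference, three blots per condition. Antibody arrays: 5 µg protein dot-blotted onto PVDF, then probed with GAPDH as internal control.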

[10] = test system: cultured rat cardiac fibroblasts; test: Western blots of SMAD2/3 and PKG/VASP in high-glucose-treated fibroblasts; assay type: cell-based; details: high glucose 24 h with 100 pM peptide, western blot; for decrease in SMAD2 phosphorylation levels: n = 3; for activation of PKG/VASP pathway (VASP phosphorylation at serine 239): n = 5
Outline: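 Day-5 cultures of rat ventricular fibroblasts were given high glucose for 24 h, with or without peptide at 100 pM. Cells were lysed in RIPA with protease and phosphatase inhibitors, and proteins were separated by 12% SDS-PAGE and blotted to PVDF. Membranes were blocked in 5% BSA and probed overnight at 4°C, with GAPDH as housekeeper. Blots came from three or five independent cultures.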

[11] = molecular target: insulin-degrading enzyme (IDE); details: relative to ANP; cited from earlier work
[12] = test system: neprilysin (NEP); details: cited from earlier work
[13] = first set, ELISA on ventricular tissue, 2 pmol·kg−1·min−1 s.c., 6 weeks, n = 6

| Compound | decrease in collagen secretion [1] | increase in plasma ANP [2] | increase in plasma cGMP [2] | food intake [3] | urine output [3] | water intake [3] | body weight [3] | fasting plasma glucose at Week 6 ([3]; T2D rats) | increase in cardiac ANP levels vs. T2D [4, 13] | increase in cardiac cGMP levels vs. T2D ([4]; first set, ELISA) | increase in ANP plasma concentration ([4]; first set, ELISA, n = 6) | increase in cardiac ANP levels vs. T2D ([4]; second set, ELISA, n = 5-7) | decrease in fibroblast proliferation [5] | decrease in WGA staining (extracellular matrix) [6] | decrease in Masson's trichrome staining [6] | half-life [8] | cardiac cGMP-dependent pathway PKG/VASP (VASP phosphorylation) ([9]; first set, n = 3) | decrease in SMAD2 phosphorylation levels [10] | activation of PKG/VASP pathway (VASP phosphorylation at serine 239) [10] | further results |
| --- | --- | --- | --- | --- | --- | --- | --- | --- | --- | --- | --- | --- | --- | --- | --- | --- | --- | --- | --- | --- |
| atrial natriuretic peptide [ANP] | ≈ 30% | ~1.5 fold | ~1.5 fold | reduced | reduced | reduced | without affecting the body weight | remained unchanged | no noticeable effect | attenuated | no noticeable effect | no noticeable effect | ≈ 20% | ≈ 50% | ≈ 50% | 3 min | restored this pathway | ≈ 55% | ≈ 2.3 fold | plasma ANP levels ([4]; second set, ELISA, n = 5-7): no noticeable effect; increase in cardiac soluble collagen [7]: ≈ 25% |
| CCOC(=O)[C@H](C)C[C@@H](Cc1ccc(-c2ccccc2)cc1)NC(=O)CCC(=O)O [SACU, Sacubitril sodium] |  |  |  | reduced | reduced | reduced | without affecting the body weight |  |  |  |  | ≈ 50% |  |  |  |  |  |  |  | metabolic profile (blood glucose) ([3]; second set, T2D rats, SACU 18 mg·kg−1·day−1 in drinking water): same metabolic profiles as their counterparts; level of ERK1/2 phosphorylation relative to GAPDH ([9]; second set, antibody array, n = 4): decreased |
| brain natriuretic peptide [BNP] |  |  |  |  |  |  |  |  |  |  |  |  |  |  |  | 20 min |  |  |  |  |
| M-atrial natriuretic peptide [MANP] | ≈ 30% | ~1.5 fold | ~1.5 fold | reduced | reduced | reduced | without affecting the body weight | remained unchanged | ≈ 2 fold | ≈ 5 fold | ≈ 20% |  | ≈ 20% | ≈ 75% | ≈ 80% |  | restored this pathway | ≈ 55% | ≈ 2.3 fold | IC50 with insulin-degrading enzyme (IDE), higher than ANP [11]: 30 fold; resistance to NEP degradation [12]: resistant to NEP degradation; cardiac NFATc3 activation (phosphorylated inactivated protein levels) ([9]; first set, antibody array vs T2D controls, n = 4): significantly reduced NFATc3 activation; cardiac ERK1/2 activation (pERK/ERK) ([9]; first set, antibody array, T2D hearts, n = 4): markedly attenuated; lower SMAD3 phosphorylation levels compared with T2D animals ([9]; first set, cardiac tissue western blot, 2 pmol·kg−1·min−1 s.c., 6 weeks, n = 3): ≈ 55% |
